Assay results of several laboratories.
Protocols differ between the studies behind these lines.
Read-out: microbial growth

CCCCCCC/C=C/C(=O)N1CC(=O)/C(=C(\C)O)C1=O — MIC (Proteus vulgaris; ATCC33420): > 200 µg/mL
CCCCCCCCN1CCN(CC(O)(Cn2cncn2)c2ccc(F)cc2F)CC1 (stereo not drawn) — MIC (Nakaseomyces glabratus; broth dilution; ATCC2001; 48 h): 15.6 µg/mL
CCCCC(=O)N1C(=O)/C(=C(/C)O)C(=O)C1CC(C)C (stereo not drawn) — MIC (Proteus vulgaris; ATCC33420): > 200 µg/mL
CCCCCCCCCCCCCCS(=O)(=O)C[C@@H]1O[C@@H](O[C@@H]2[C@@H](O)[C@H](O[C@@H]3O[C@@H](CN)[C@H](O)[C@@H](O)[C@@H]3N)[C@@H](N)C[C@H]2N)[C@@H](O)[C@H](N)[C@H]1O — MIC (Listeria monocytogenes; ATCC19115): 2 to 4 µg/mL
O=C(Cc1cc(O)c(O)c(O)c1)NCCCCCCCC[P+](c1ccccc1)(c1ccccc1)c1ccccc1.[Br-] — MIC (Cryptococcus neoformans; broth dilution; ATCC208821; 24 h): > 32 µg/mL
CNC(=O)c1cc(Oc2ccc(NC(=O)Nc3ccc(Cl)c(C(F)(F)F)c3)cc2)ccn1 — MIC (Listeria monocytogenes): 3 µM
CCCCCCCCCCCCS(=O)(=O)C[C@@H]1O[C@@H](O[C@@H]2[C@@H](O)[C@H](O[C@@H]3O[C@@H](CN)[C@H](O)[C@@H](O)[C@@H]3N)[C@@H](N)C[C@H]2N)[C@@H](O)[C@H](N)[C@H]1O — MIC (Listeria monocytogenes; ATCC19115): 4 to 8 µg/mL
CC(C)Oc1c(-n2cc(-c3ccc(NC(=O)C(CC(N)=O)NC(=O)c4ccc(NC(=O)c5ccc(C#N)cc5)cc4)cc3)nn2)ccc(C(=O)Nc2ccc(C(=O)O)cc2)c1O (stereo not drawn) — MIC (Proteus vulgaris; DSM2140): 2 µg/mL
CCCCCCC/C=C/C(=O)N1C(=O)/C(=C(\O)c2ccc(O)cc2)C(=O)C1CC(C)C (stereo not drawn) — MIC (Proteus vulgaris; ATCC33420): > 200 µg/mL
C/C(=C\c1ccc(O)cc1)C(=O)Nc1ccc(C(=O)N[C@@H](CC(N)=O)C(=O)Nc2ccc(C(=O)Nc3ccc(C(=O)Nc4ccc(C(=O)O)cc4)c(O)c3OC(C)C)cc2)cc1 — MIC (Proteus vulgaris; DSM2140): 0.125 µg/mL
CCCCCCC/C=C/C(=O)N1C(=O)/C(=C(/C)O)C(=O)C1CCC(=O)O (stereo not drawn) — MIC (Proteus vulgaris; ATCC33420): > 200 µg/mL
CC(C)Oc1c(NC(=O)c2ccc(NC(=O)c3ccc(NC(=O)[C@H](CC(N)=O)NC(=O)c4ccc(NC(=O)c5ccc(C#N)s5)cc4)cc3)c(OC(C)C)c2O)ccc(C(=O)O)c1O — MIC (Proteus vulgaris; DSM2140): 1 µg/mL
CCCCCCC/C=C/C(=O)N1C(=O)/C(=C(\O)CCCC)C(=O)C1CC(C)C (stereo not drawn) — MIC (Proteus vulgaris; ATCC33420): > 200 µg/mL
CC(C)Oc1c(NC(=O)c2ccc(NC(=O)[C@H](CC(N)=O)NC(=O)c3ccc(NC(=O)c4ccc(C#N)s4)cc3)cc2)ccc(C(=O)Nc2ccc(C(=O)O)cc2)c1O — MIC (Proteus vulgaris; DSM2140): 0.06 µg/mL
O=C(CCCCCCCCCC[P+](c1ccccc1)(c1ccccc1)c1ccccc1)Nc1cc(O)c(O)c(O)c1.[Br-] — MIC (Cryptococcus neoformans; broth dilution; ATCC208821; 24 h): 4 µg/mL
